target: Adenosine receptor A2a (Homo sapiens, UniProt P29274); test: Displacement of [3H]-ZM241385 from human adenosine A2A receptor expressed in CHO-K1 cells after 1 hr by scintillation counting; type: cell-based
Sequence (P29274 whole entry): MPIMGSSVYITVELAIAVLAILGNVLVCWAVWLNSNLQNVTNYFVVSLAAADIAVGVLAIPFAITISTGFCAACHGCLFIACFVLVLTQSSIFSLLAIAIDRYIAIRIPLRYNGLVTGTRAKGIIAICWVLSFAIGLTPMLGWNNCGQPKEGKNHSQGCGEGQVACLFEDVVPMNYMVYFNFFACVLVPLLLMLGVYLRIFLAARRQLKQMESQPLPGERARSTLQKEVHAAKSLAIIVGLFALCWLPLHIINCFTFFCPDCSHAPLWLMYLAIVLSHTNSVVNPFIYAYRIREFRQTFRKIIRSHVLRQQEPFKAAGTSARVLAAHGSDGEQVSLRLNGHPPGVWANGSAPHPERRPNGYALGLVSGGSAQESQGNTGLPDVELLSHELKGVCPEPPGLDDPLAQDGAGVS

First: CCN(C(C)=O)c1ccc(OC)c2nc(NC(=O)c3cnn(Cc4cccc(F)c4)c3)sc12
Second: CCN(C(C)=O)c1ccc(OC)c2nc(NC(=O)c3ccc(F)cc3)sc12
The Ki of the first is 7.3-fold lower: 3 nM for the first, 22 nM for the second. The first binds more tightly here.

Going from `CCN(C(C)=O)c1ccc(OC)c2nc(NC(=O)c3ccc(C(=O)N4CCCC4)cc3)sc12` to `CCN(C(C)=O)c1ccc(OC)c2nc(NC(=O)c3ccc(C(=O)OC)cc3)sc12`, the Ki rises from 68 nM to 170 nM (2.5-fold).

`CCN(C(C)=O)c1ccc(OC)c2nc(NC(=O)c3ccc(-n4cnnn4)cc3)sc12` and `CCN(C(C)=O)c1ccc(OC)c2nc(NC(=O)c3ccc(-n4ccnc4)cc3)sc12` are within 1.5-fold of each other in Ki: 80 nM for the first, 77 nM for the second.

First: COc1ccc(N(CCCO)C(C)=O)c2sc(NC(=O)c3ccc(F)cc3)nc12
Second: COc1ccc(N(CCO)C(C)=O)c2sc(NC(=O)c3ccc(F)cc3)nc12
The Ki of the first is 3.4-fold lower: 29 nM for the first, 98 nM for the second.

Going from `COC(=O)CN(C(C)=O)c1ccc(OC)c2nc(NC(=O)c3ccc(F)cc3)sc12` to `COCCN(C(C)=O)c1ccc(OC)c2nc(NC(=O)c3ccc(F)cc3)sc12`, the Ki rises from 5 nM to 38 nM (7.6-fold).

Compared with `COc1ccc(N(CC(C)C)C(C)=O)c2sc(NC(=O)c3ccc(F)cc3)nc12`, `COc1ccc(N(C)C(C)=O)c2sc(NC(=O)c3ccc(F)cc3)nc12` is 13-fold higher in Ki: 3 nM for the first, 39 nM for the second. The first binds more tightly here.

Compared with `COc1ccc(N(C(C)=O)C(F)F)c2sc(NC(=O)c3ccc(F)cc3)nc12`, `COc1ccc(N(CC(F)(F)F)C(C)=O)c2sc(NC(=O)c3ccc(F)cc3)nc12` is 1.7-fold lower in Ki: 61 nM for the first, 35 nM for the second.

First: CCN(C(C)=O)c1ccc(OC)c2nc(NC(=O)c3ccc(CN4CCCC4=O)cc3)sc12
Second: CCN(C(C)=O)c1ccc(OC)c2nc(NC(=O)c3ccc(CN(C)S(C)(=O)=O)cc3)sc12
The Ki of the first is 2.6-fold lower: 27 nM for the first, 71 nM for the second. The first binds more tightly here.

`CCN(C(C)=O)c1ccc(OC)c2nc(NC(=O)c3ccc(C(=O)N(C)CCOC)cc3)sc12` gave a Ki of 26 nM.

target: T1, Adenosine receptor A2b (Homo sapiens, UniProt P29275); test: Displacement of [3H]ZM241385 from human adenosine A2B receptor expressed in CHO cells after 1 hr by scintillation counting; type: cell-based
T1 sequence (P29275 whole entry): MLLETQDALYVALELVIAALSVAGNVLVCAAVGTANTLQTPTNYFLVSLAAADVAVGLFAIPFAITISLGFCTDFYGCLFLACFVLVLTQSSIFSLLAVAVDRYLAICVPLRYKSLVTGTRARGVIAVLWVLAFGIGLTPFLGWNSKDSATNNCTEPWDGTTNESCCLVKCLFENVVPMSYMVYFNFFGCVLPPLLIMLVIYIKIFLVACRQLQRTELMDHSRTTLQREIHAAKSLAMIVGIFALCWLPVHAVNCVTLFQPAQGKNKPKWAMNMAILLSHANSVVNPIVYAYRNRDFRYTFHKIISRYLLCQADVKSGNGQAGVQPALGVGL
Procedure, shortened: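 Whole CHO cells expressing human A2B receptor, harvested mechanically from 80% confluent flasks, frozen, then resuspended in assay buffer on assay day. Competition against [3H]ZM241385 (30 nM final), 1 h at room temperature with shaking. Harvest on 0.5% polyethyleneimine-treated filter plates, air-dried, scintillation counting.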

Going from `CCN(C(C)=O)c1ccc(OC)c2nc(NC(=O)c3cnn(Cc4cccc(F)c4)c3)sc12` to `CCN(C(C)=O)c1ccc(OC)c2nc(NC(=O)c3ccc(F)cc3)sc12`, the Ki rises from 6 nM to 13 nM (2.2-fold). The first binds more tightly here.

Going from `CCN(C(C)=O)c1ccc(OC)c2nc(NC(=O)c3ccc(-n4cnnn4)cc3)sc12` to `CCN(C(C)=O)c1ccc(OC)c2nc(NC(=O)c3ccc(-n4ccnc4)cc3)sc12`, the Ki falls from 23 nM to 8 nM (2.9-fold). The second binds more tightly here.

`COc1ccc(N(C)C(C)=O)c2sc(NC(=O)c3ccc(F)cc3)nc12` and `CCN(C(C)=O)c1ccc(OC)c2nc(NC(=O)c3ccc(C(=O)OC)cc3)sc12` are within 1.5-fold of each other in Ki: 22 nM for the first, 15 nM for the second.

First: CCN(C(C)=O)c1ccc(OC)c2nc(NC(=O)c3ccc(CN4CCCC4=O)cc3)sc12
Second: CCN(C(C)=O)c1ccc(OC)c2nc(NC(=O)c3ccc(CN(C)S(C)(=O)=O)cc3)sc12
The Ki of the first is 3.5-fold higher: 14 nM for the first, 4 nM for the second.

Compound `CCN(C(C)=O)c1ccc(OC)c2nc(NC(=O)c3ccc(C(=O)N(C)CCOC)cc3)sc12` has a Ki of 13 nM.

target: T1, Adenosine receptor A2b; test: Antagonist activity at human adenosine A2B receptor expressed in CHO cells assessed as inhibition of adenosine-induced cAMP production; type: functional, cell-based
Procedure, shortened: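 CHO cells stably transfected with human A2B receptor, grown overnight as monolayer (7500 cells/well), washed with Krebs buffer, then exposed to compounds in Krebs buffer (final DMSO 1.1%) for 20–25 min. Wells emptied, cells lysed and cAMP measured with an enzyme-fragment complementation cAMP kit for adherent cells.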

First: CCN(C(C)=O)c1ccc(OC)c2nc(NC(=O)c3cn[nH]c3)sc12
Second: CCN(C(C)=O)c1ccc(OC)c2nc(NC(=O)c3ccc(F)cc3)sc12
The IC50 of the first is 1.8-fold higher: 21 nM for the first, 12 nM for the second.

Compared with `CCN(C(C)=O)c1ccc(OC)c2nc(NC(=O)c3cnn(Cc4cccc(F)c4)c3)sc12`, `CCN(C(C)=O)c1ccc(OC)c2nc(NC(=O)c3ccc(-n4ccnc4)cc3)sc12` is 1.6-fold higher in IC50: 12 nM for the first, 19 nM for the second.

First: CCN(C(C)=O)c1ccc(OC)c2nc(NC(=O)c3ccc(C(=O)N4CCCC4)cc3)sc12
Second: CCN(C(C)=O)c1ccc(OC)c2nc(NC(=O)c3ccc(C(=O)OC)cc3)sc12
The IC50 of the first is 2.2-fold lower: 16 nM for the first, 35 nM for the second. The first is the more potent here.

`CCN(C(C)=O)c1ccc(OC)c2nc(NC(=O)c3ccc(-n4cnnn4)cc3)sc12` and `CCN(C(C)=O)c1ccc(OC)c2nc(NC(=O)c3ccc(CN(C)S(C)(=O)=O)cc3)sc12` are within 1.5-fold of each other in IC50: 28 nM for the first, 19 nM for the second.

Compared with `COc1ccc(N(CCCO)C(C)=O)c2sc(NC(=O)c3ccc(F)cc3)nc12`, `COc1ccc(N(CCO)C(C)=O)c2sc(NC(=O)c3ccc(F)cc3)nc12` is 1.8-fold higher in IC50: 42 nM for the first, 77 nM for the second.

Going from `COC(=O)CN(C(C)=O)c1ccc(OC)c2nc(NC(=O)c3ccc(F)cc3)sc12` to `COCCN(C(C)=O)c1ccc(OC)c2nc(NC(=O)c3ccc(F)cc3)sc12`, the IC50 rises from 8 nM to 33 nM (4.1-fold).

`COc1ccc(N(CC(C)C)C(C)=O)c2sc(NC(=O)c3ccc(F)cc3)nc12` and `COc1ccc(N(C(C)=O)C(C)C)c2sc(NC(=O)c3ccc(F)cc3)nc12` are within 1.5-fold of each other in IC50: 23 nM for the first, 19 nM for the second.

Compared with `COc1ccc(N(C)C(C)=O)c2sc(NC(=O)c3ccc(F)cc3)nc12`, `COc1ccc(N(C(C)=O)C(F)F)c2sc(NC(=O)c3ccc(F)cc3)nc12` is 15-fold higher in IC50: 15 nM for the first, 230 nM for the second.

`COc1ccc(N(CC(F)(F)F)C(C)=O)c2sc(NC(=O)c3ccc(F)cc3)nc12` and `CCN(C(C)=O)c1ccc(OC)c2nc(NC(=O)c3ccc(CN4CCCC4=O)cc3)sc12` are within 1.5-fold of each other in IC50: 40 nM for the first, 28 nM for the second.

In the case of `CCN(C(C)=O)c1ccc(OC)c2nc(NC(=O)c3ccc(C(=O)N(C)CCOC)cc3)sc12`, the IC50 is reported as 13 nM.

target: T2, Adenosine receptor A1 (Homo sapiens, UniProt P30542); test: Displacement of [3H]-DPCPX from human adenosine A1 receptor expressed in CHO-K1 cells after 1 hr by scintillation counting; type: cell-based
T2 sequence (P30542 whole entry): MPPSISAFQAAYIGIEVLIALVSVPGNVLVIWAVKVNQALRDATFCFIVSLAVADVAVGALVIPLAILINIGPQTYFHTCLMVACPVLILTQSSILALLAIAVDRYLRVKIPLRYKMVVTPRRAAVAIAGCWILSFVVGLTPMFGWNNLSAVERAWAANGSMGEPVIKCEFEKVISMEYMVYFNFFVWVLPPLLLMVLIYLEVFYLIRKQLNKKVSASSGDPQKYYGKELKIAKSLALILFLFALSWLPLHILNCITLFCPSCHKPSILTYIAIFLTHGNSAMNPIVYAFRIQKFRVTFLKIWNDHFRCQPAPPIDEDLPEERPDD
Procedure, shortened: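 Commercial human A1 membranes (10 µg/well) in HEPES 50 mM, NaCl 100 mM, MgCl2 1 mM buffer; competition against [3H]-DPCPX (4.8 nM final), 1 h at room temperature with orbital shaking. Filtration harvest on polyethyleneimine-treated (0.5%) glass-fibre plates, air-dried, scintillation counting.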

Compared with `CCN(C(C)=O)c1ccc(OC)c2nc(NC(=O)c3cnn(Cc4cccc(F)c4)c3)sc12`, `CCN(C(C)=O)c1ccc(OC)c2nc(NC(=O)c3ccc(F)cc3)sc12` is 7.3-fold higher in Ki: 9 nM for the first, 66 nM for the second.

Compared with `CCN(C(C)=O)c1ccc(OC)c2nc(NC(=O)c3ccc(C(=O)N4CCCC4)cc3)sc12`, `CCN(C(C)=O)c1ccc(OC)c2nc(NC(=O)c3ccc(C(=O)OC)cc3)sc12` is 3.7-fold higher in Ki: 50 nM for the first, 185 nM for the second. The first binds more tightly here.

`CCN(C(C)=O)c1ccc(OC)c2nc(NC(=O)c3ccc(-n4cnnn4)cc3)sc12` and `CCN(C(C)=O)c1ccc(OC)c2nc(NC(=O)c3ccc(-n4ccnc4)cc3)sc12` are within 1.5-fold of each other in Ki: 130 nM for the first, 150 nM for the second.

First: COc1ccc(N(CCCO)C(C)=O)c2sc(NC(=O)c3ccc(F)cc3)nc12
Second: COc1ccc(N(CCO)C(C)=O)c2sc(NC(=O)c3ccc(F)cc3)nc12
The Ki of the first is 4.5-fold lower: 100 nM for the first, 450 nM for the second. The first binds more tightly here.

Compared with `COC(=O)CN(C(C)=O)c1ccc(OC)c2nc(NC(=O)c3ccc(F)cc3)sc12`, `COCCN(C(C)=O)c1ccc(OC)c2nc(NC(=O)c3ccc(F)cc3)sc12` is 4.8-fold higher in Ki: 23 nM for the first, 110 nM for the second.

Compared with `COc1ccc(N(CC(C)C)C(C)=O)c2sc(NC(=O)c3ccc(F)cc3)nc12`, `COc1ccc(N(C)C(C)=O)c2sc(NC(=O)c3ccc(F)cc3)nc12` is 1.8-fold higher in Ki: 37 nM for the first, 66 nM for the second. The first binds more tightly here.

`COc1ccc(N(C(C)=O)C(F)F)c2sc(NC(=O)c3ccc(F)cc3)nc12` and `COc1ccc(N(CC(F)(F)F)C(C)=O)c2sc(NC(=O)c3ccc(F)cc3)nc12` are within 1.5-fold of each other in Ki: 30 nM for the first, 42 nM for the second.

`CCN(C(C)=O)c1ccc(OC)c2nc(NC(=O)c3ccc(CN4CCCC4=O)cc3)sc12` and `CCN(C(C)=O)c1ccc(OC)c2nc(NC(=O)c3ccc(CN(C)S(C)(=O)=O)cc3)sc12` are within 1.5-fold of each other in Ki: 400 nM for the first, 410 nM for the second.

Work on `CCN(C(C)=O)c1ccc(OC)c2nc(NC(=O)c3ccc(C(=O)N(C)CCOC)cc3)sc12` yielded a Ki of 180 nM.

Source: ChEMBL document CHEMBL1177799 (Bioorg Med Chem Lett, 2010)
